{"source": "ChEMBL document CHEMBL1147022", "about": "“Studies on synthesis and evaluation of quantitative structure-activity relationship of 10-methyl-6-oxo-5-arylazo-6,7-dihydro-5H-[1,3]azaphospholo[1,5-d][1,4]benzodiazepin-2-phospha-3-ethoxycarbonyl-1-phosphorus dichlorides” (2006)", "format_in_all_cases": "functional", "set-up_in_all_cases": "unit not given here", "key": {"Bacillus subtilis": {"tested_on": "Bacillus subtilis", "assay": "Antibacterial activity against Bacillus subtilis ATCC 6633", "how_it_was_run": "(§1)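 Agar 2-fold serial dilution MIC on nutrient agar. Test compounds come from 1 mg/mL DMSO stocks. Inoculum is about 10⁷ CFU/mL bacterial suspension prepared from broth cultures. Plates are run in triplicate and incubated at 37 °C for 16–47 h. Ampicillin trihydrate is the reference drug, tested under the same conditions.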"}, "Aspergillus niger": {"tested_on": "Aspergillus niger", "assay": "Antifungal activity against Aspergillus niger ATCC 16404", "how_it_was_run": "(§2)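 Fungal MIC by standard 2-fold serial dilution in Sabouraud dextrose agar, using compounds diluted from 1 mg/mL DMSO stocks. Plates receive about 10⁶ CFU/mL fungal suspension made from broth cultures, in triplicate, and are kept at 37 °C for 48–72 h. Clotrimazole is the reference drug.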"}, "Candida albicans": {"tested_on": "Candida albicans", "assay": "Antifungal activity against Candida albicans ATCC 10231", "how_it_was_run": "as §2"}, "Escherichia coli": {"tested_on": "Escherichia coli", "assay": "Antibacterial activity against Escherichia coli ATCC 445", "how_it_was_run": "as §1"}}, "data": [{"smiles": "CCOC(=O)c1pc(P(Cl)Cl)c2n1[C@@H](N=Nc1ccc(OC)cc1)C(=O)Nc1ccc(C)cc1-2", "note": "(stereo partly drawn)", "values": [{"measurement": "-Log MIC", "setting": "Bacillus subtilis", "result": 4.29}, {"measurement": "-Log MIC", "setting": "Aspergillus niger", "result": 4.39}, {"measurement": "-Log MIC", "setting": "Candida albicans", "result": 4.24}, {"measurement": "-Log MIC", "setting": "Escherichia coli", "result": 4.26}]}, {"smiles": "CCOC(=O)c1pc(P(Cl)Cl)c2n1[C@@H](N=Nc1cccc(OCC)c1)C(=O)Nc1ccc(C)cc1-2", "note": "(stereo partly drawn)", "values": [{"measurement": "-Log MIC", "setting": "Bacillus subtilis", "result": 4.96}, {"measurement": "-Log MIC", "setting": "Aspergillus niger", "result": 4.89}, {"measurement": "-Log MIC", "setting": "Candida albicans", "result": 4.78}, {"measurement": "-Log MIC", "setting": "Escherichia coli", "result": 5.04}]}, {"smiles": "CCOC(=O)c1pc(P(Cl)Cl)c2n1[C@@H](N=Nc1ccc([N+](=O)[O-])cc1)C(=O)Nc1ccc(C)cc1-2", "note": "(stereo partly drawn)", "values": [{"measurement": "-Log MIC", "setting": "Bacillus subtilis", "result": 4.52}, {"measurement": "-Log MIC", "setting": "Aspergillus niger", "result": 4.45}, {"measurement": "-Log MIC", "setting": "Candida albicans", "result": 4.32}, {"measurement": "-Log MIC", "setting": "Escherichia coli", "result": 4.61}]}, {"smiles": "CCOC(=O)c1pc(P(Cl)Cl)c2n1[C@@H](N=Nc1ccc(C)cc1)C(=O)Nc1ccc(C)cc1-2", "note": "(stereo partly drawn)", "values": [{"measurement": "-Log MIC", "setting": "Bacillus subtilis", "result": 4.22}, {"measurement": "-Log MIC", "setting": "Aspergillus niger", "result": 4.22}, {"measurement": "-Log MIC", "setting": "Candida albicans", "result": 4.09}, {"measurement": "-Log MIC", "setting": "Escherichia coli", "result": 4.17}]}, {"smiles": "CCOC(=O)c1pc(P(Cl)Cl)c2n1[C@@H](N=Nc1cccc(O)c1)C(=O)Nc1ccc(C)cc1-2", "note": "(stereo partly drawn)", "values": [{"measurement": "-Log MIC", "setting": "Bacillus subtilis", "result": 4.22}, {"measurement": "-Log MIC", "setting": "Aspergillus niger", "result": 4.25}, {"measurement": "-Log MIC", "setting": "Candida albicans", "result": 4.11}, {"measurement": "-Log MIC", "setting": "Escherichia coli", "result": 4.2}]}, {"smiles": "CCOC(=O)c1pc(P(Cl)Cl)c2n1[C@@H](N=Nc1ccc(O)cc1)C(=O)Nc1ccc(C)cc1-2", "note": "(stereo partly drawn)", "values": [{"measurement": "-Log MIC", "setting": "Bacillus subtilis", "result": 4.17}, {"measurement": "-Log MIC", "setting": "Aspergillus niger", "result": 4.18}, {"measurement": "-Log MIC", "setting": "Candida albicans", "result": 4.06}, {"measurement": "-Log MIC", "setting": "Escherichia coli", "result": 4.11}]}, {"smiles": "CCOC(=O)c1pc(P(Cl)Cl)c2n1[C@@H](N=Nc1cccc([N+](=O)[O-])c1)C(=O)Nc1ccc(C)cc1-2", "note": "(stereo partly drawn)", "values": [{"measurement": "-Log MIC", "setting": "Bacillus subtilis", "result": 4.55}, {"measurement": "-Log MIC", "setting": "Aspergillus niger", "result": 4.56}, {"measurement": "-Log MIC", "setting": "Candida albicans", "result": 4.5}]}, {"smiles": "CCOC(=O)c1pc(P(Cl)Cl)c2n1[C@@H](N=Nc1ccc(OCC)cc1)C(=O)Nc1ccc(C)cc1-2", "note": "(stereo partly drawn)", "values": [{"measurement": "-Log MIC", "setting": "Bacillus subtilis", "result": 4.83}, {"measurement": "-Log MIC", "setting": "Aspergillus niger", "result": 4.74}, {"measurement": "-Log MIC", "setting": "Candida albicans", "result": 4.59}, {"measurement": "-Log MIC", "setting": "Escherichia coli", "result": 4.74}]}, {"smiles": "CCOC(=O)c1pc(P(Cl)Cl)c2n1[C@@H](N=Nc1ccc(Cl)cc1)C(=O)Nc1ccc(C)cc1-2", "note": "(stereo partly drawn)", "values": [{"measurement": "-Log MIC", "setting": "Bacillus subtilis", "result": 4.41}, {"measurement": "-Log MIC", "setting": "Aspergillus niger", "result": 4.51}, {"measurement": "-Log MIC", "setting": "Candida albicans", "result": 4.36}, {"measurement": "-Log MIC", "setting": "Escherichia coli", "result": 4.39}]}, {"smiles": "CCOC(=O)c1pc(P(Cl)Cl)c2n1[C@@H](N=Nc1cccc(C(=O)O)c1)C(=O)Nc1ccc(C)cc1-2", "note": "(stereo partly drawn)", "values": [{"measurement": "-Log MIC", "setting": "Bacillus subtilis", "result": 4.37}, {"measurement": "-Log MIC", "setting": "Aspergillus niger", "result": 4.48}, {"measurement": "-Log MIC", "setting": "Candida albicans", "result": 4.32}, {"measurement": "-Log MIC", "setting": "Escherichia coli", "result": 4.36}]}, {"smiles": "CCOC(=O)c1pc(P(Cl)Cl)c2n1[C@@H](N=Nc1cccc(C)c1)C(=O)Nc1ccc(C)cc1-2", "note": "(stereo partly drawn)", "values": [{"measurement": "-Log MIC", "setting": "Bacillus subtilis", "result": 4.25}, {"measurement": "-Log MIC", "setting": "Aspergillus niger", "result": 4.31}, {"measurement": "-Log MIC", "setting": "Candida albicans", "result": 4.17}, {"measurement": "-Log MIC", "setting": "Escherichia coli", "result": 4.22}]}, {"smiles": "CCOC(=O)c1pc(P(Cl)Cl)c2n1[C@@H](N=Nc1cccc(CC)c1)C(=O)Nc1ccc(C)cc1-2", "note": "(stereo partly drawn)", "values": [{"measurement": "-Log MIC", "setting": "Bacillus subtilis", "result": 4.68}, {"measurement": "-Log MIC", "setting": "Aspergillus niger", "result": 4.82}, {"measurement": "-Log MIC", "setting": "Candida albicans", "result": 4.61}, {"measurement": "-Log MIC", "setting": "Escherichia coli", "result": 4.88}]}, {"smiles": "CCOC(=O)c1pc(P(Cl)Cl)c2n1[C@@H](N=Nc1cccc(OC)c1)C(=O)Nc1ccc(C)cc1-2", "note": "(stereo partly drawn)", "values": [{"measurement": "-Log MIC", "setting": "Bacillus subtilis", "result": 4.28}, {"measurement": "-Log MIC", "setting": "Aspergillus niger", "result": 4.56}, {"measurement": "-Log MIC", "setting": "Candida albicans", "result": 4.39}, {"measurement": "-Log MIC", "setting": "Escherichia coli", "result": 4.3}]}, {"smiles": "CCOC(=O)c1pc(P(Cl)Cl)c2n1[C@@H](N=Nc1ccc(CC)cc1)C(=O)Nc1ccc(C)cc1-2", "note": "(stereo partly drawn)", "values": [{"measurement": "-Log MIC", "setting": "Bacillus subtilis", "result": 4.64}, {"measurement": "-Log MIC", "setting": "Aspergillus niger", "result": 4.64}, {"measurement": "-Log MIC", "setting": "Candida albicans", "result": 4.52}, {"measurement": "-Log MIC", "setting": "Escherichia coli", "result": 4.58}]}, {"smiles": "CCOC(=O)c1pc(P(Cl)Cl)c2n1[C@@H](N=Nc1cccc(Cl)c1)C(=O)Nc1ccc(C)cc1-2", "note": "(stereo partly drawn)", "values": [{"measurement": "-Log MIC", "setting": "Bacillus subtilis", "result": 4.46}, {"measurement": "-Log MIC", "setting": "Aspergillus niger", "result": 4.68}, {"measurement": "-Log MIC", "setting": "Candida albicans", "result": 4.47}, {"measurement": "-Log MIC", "setting": "Escherichia coli", "result": 4.54}]}, {"smiles": "CCOC(=O)c1pc(P(Cl)Cl)c2n1[C@@H](N=Nc1ccccc1)C(=O)Nc1ccc(C)cc1-2", "note": "(stereo partly drawn)", "values": [{"measurement": "-Log MIC", "setting": "Bacillus subtilis", "result": 4.05}, {"measurement": "-Log MIC", "setting": "Aspergillus niger", "result": 4.12}, {"measurement": "-Log MIC", "setting": "Candida albicans", "result": 4.1}, {"measurement": "-Log MIC", "setting": "Escherichia coli", "result": 4.05}]}]}
